Drawing on ChEMBL document CHEMBL1151266, “Cytotoxic principles from the formosan milkweed, Asclepias curassavica” (J Nat Prod, 2005), this text covers IC50 for twelve compounds.

Converted amounts (≈) assume the structure as drawn.

Holding throughout (assay type): functional, cell-based
One experiment concerns MDA-MB-231. Kind of experiment: Cytotoxicity against human MDA-MB-231 cells after 3 days by MTT assay. As to conditions: MDA-MB-231, 72 h. The gist of the method:
(§1)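 Freshly trypsinized cells seeded at 5000-10 000 per well; test agents added from DMSO stock. After 3 days in culture, attached cells incubated with MTT (0.5 mg/mL, 1 h), then solubilized in DMSO; absorbance read at 550 nm. IC50 taken as concentration reducing cell growth by 50%.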
(In general: Formazan colour is commonly taken as a measure of viable cells.)

A further experiment relates to MCF7. Kind of experiment: Cytotoxicity against human MCF7 cells after 3 days by MTT assay. The conditions noted are these: MCF7, 72 h. The gist of the method: as §1
In another experiment the test system is HepG2. Kind of experiment: Cytotoxicity against human HepG2 cells after 3 days by MTT assay. The conditions noted are these: HepG2, 72 h. The gist of the method:
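Freshly trypsinized cells seeded at 5000-10 000 per well; test agents added from DMSO stock. After 3 days in culture, attached cells incubated with MTT (0.5 mg/mL, 1 h), then solubilized in DMSO; absorbance read at 550 nm.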

The subject of another experiment is A549. Kind of experiment: Cytotoxicity against human A549 cells after 3 days by MTT assay. The conditions noted are these: A549, 72 h. An outline of the steps: as §1
For the next experiment, the system named is KB. Nature of the experiment: Cytotoxicity against human KB cells.

As usually defined, the IC50 is the concentration at which inhibition is half-maximal. Low readings indicate inhibition by little substance, high ones a need for much substance. As for `CC(=O)O[C@@H]1C[C@]2(O)[C@@H]3CC[C@H]4C[C@H]5O[C@@H]6O[C@H](C)C[C@H](O)[C@]6(O)O[C@@H]5C[C@]4(C=O)[C@H]3CC[C@]2(C)[C@H]1C1=CC(=O)OC1`, the IC50 is 0.49 µg/mL (≈ 0.83 µM) in the experiment on MDA-MB-231, 0.28 µg/mL (≈ 0.474 µM) with MCF7, 0.39 µg/mL (≈ 0.66 µM) with HepG2 and 0.11 µg/mL (≈ 0.186 µM) in the experiment with A549.

As to `CC(=O)O[C@H]1C[C@@H](C)O[C@H]2O[C@@H]3C[C@@H]4CC[C@@H]5[C@H](CC[C@]6(C)[C@@H](C7=CC(=O)OC7)CC[C@]56O)[C@@]4(C=O)C[C@H]3O[C@]21O` [ASCLEPIN], the 50% inhibitory concentration (IC50) in the experiment with MDA-MB-231 amounted to 0.06 µg/mL (≈ 0.104 µM); in the experiment with MCF7, 0.02 µg/mL (≈ 0.0348 µM); in the experiment on HepG2, 0.05 µg/mL (≈ 0.087 µM); in the experiment with A549, 0.01 µg/mL (≈ 0.0174 µM).

For the compound `C[C@@H]1C[C@@H](O)[C@]2(O)O[C@@H]3C[C@@]4(C=O)[C@@H](CC[C@@H]5[C@@H]4CC[C@]4(C)[C@@H](C6=CC(=O)OC6)CC[C@]54O)C[C@H]3O[C@@H]2O1` [CALACTIN], the IC50 in the experiment on MDA-MB-231 came out at 0.03 µg/mL (≈ 0.0563 µM); in the experiment with MCF7 it was 0.01 µg/mL (≈ 0.0188 µM); with HepG2 it was 0.02 µg/mL (≈ 0.0375 µM); in the experiment with A549 it was 0.0029 µg/mL (≈ 0.00544 µM).

`C[C@@H]1C[C@H](O)[C@]2(O)O[C@@H]3C[C@@]4(C=O)[C@@H](CC[C@@H]5[C@@H]4CC[C@]4(C)[C@@H](C6=CC(=O)OC6)C[C@@H](O)[C@]54O)C[C@H]3O[C@@H]2O1`: the half-maximal inhibitory concentration (IC50) in the experiment with MDA-MB-231 was 0.98 µg/mL (≈ 1.79 µM); with MCF7, 0.48 µg/mL (≈ 0.875 µM); in the experiment on HepG2, 0.15 µg/mL (≈ 0.273 µM); in the experiment on A549 it was 0.1 µg/mL (≈ 0.182 µM).

`CC(=O)O[C@H]1C[C@@H](C)O[C@H]2O[C@@H]3C[C@@H]4CC[C@@H]5[C@H](CC[C@]6(C)[C@@H](C7=CC(=O)OC7)[C@H](O)C[C@]56O)[C@@]4(C=O)C[C@H]3O[C@]21O`: the IC50 in the experiment with MDA-MB-231 came out at 1.52 µg/mL (≈ 2.57 µM); in the experiment with MCF7, 1 µg/mL (≈ 1.69 µM); in the experiment with HepG2 it was 0.51 µg/mL (≈ 0.863 µM); with A549, 0.14 µg/mL (≈ 0.237 µM).

Regarding `C[C@@H]1CC(=O)[C@]2(O)O[C@@H]3C[C@@]4(C=O)[C@@H](CC[C@@H]5[C@@H]4CC[C@]4(C)[C@@H](C6=CC(=O)OC6)CC[C@]54O)C[C@H]3O[C@@H]2O1` [USCHARIDIN], the 50% inhibitory concentration (IC50) in the experiment with MDA-MB-231 is 0.09 µg/mL (≈ 0.17 µM); in the experiment on MCF7, 0.04 µg/mL (≈ 0.0754 µM); in the experiment on HepG2, 0.04 µg/mL (≈ 0.0754 µM); in the experiment with A549, 0.01 µg/mL (≈ 0.0188 µM).

As for `C[C@@H]1C[C@@]2(N=CCS2)[C@]2(O)O[C@@H]3C[C@@]4(C=O)[C@@H](CC[C@@H]5[C@@H]4CC[C@]4(C)[C@@H](C6=CC(=O)OC6)CC[C@]54O)C[C@H]3O[C@@H]2O1` [USCHARIN], the IC50 came to 0.1 µg/mL (≈ 0.17 µM) with MDA-MB-231, 0.04 µg/mL (≈ 0.0681 µM) in the experiment on MCF7, 1.1 µg/mL (≈ 1.87 µM) with HepG2 and 0.01 µg/mL (≈ 0.017 µM) with A549.

Take `C[C@@H]1C[C@H](O)[C@]2(O)O[C@@H]3C[C@@]4(C=O)[C@@H](CC[C@@H]5[C@@H]4CC[C@]4(C)[C@@H](C6=CC(=O)OC6)CC[C@]54O)C[C@H]3O[C@@H]2O1` [CALOTROPIN]: the IC50 with MDA-MB-231 stood at 0.16 µg/mL (≈ 0.3 µM); with MCF7, 0.08 µg/mL (≈ 0.15 µM); in the experiment with HepG2, 0.11 µg/mL (≈ 0.207 µM); in the experiment on KB it was 0.015 µg/mL (≈ 0.0282 µM); with A549, 0.02 µg/mL (≈ 0.0375 µM).

For `C[C@]12CC[C@H](O)C[C@H]1CC[C@@H]1[C@@H]2CC[C@]2(C)[C@@H](C3=CC(=O)OC3)CC[C@]12O` [DIGITOXIGENIN], the half-maximal inhibitory concentration (IC50) in the experiment with MDA-MB-231 was 1.9 µg/mL (≈ 5.07 µM); with MCF7, 1.69 µg/mL (≈ 4.51 µM); with HepG2, 0.12 µg/mL (≈ 0.32 µM); in the experiment with A549 it was 0.24 µg/mL (≈ 0.641 µM).

Turning to `COc1cccc2c1C(=O)c1c(O)c3c(c(O)c1C2=O)C[C@@](O)(C(=O)CO)C[C@@H]3O[C@H]1C[C@H](N)[C@H](O)[C@H](C)O1` [DOXORUBICIN], the IC50 came out at 0.56 µg/mL (≈ 1.03 µM) in the experiment on MCF7 and 0.79 µg/mL (≈ 1.45 µM) in the experiment on A549.

For `C[C@@H]1C[C@@H](O)[C@]2(O)O[C@@H]3C[C@@]4(C=O)[C@@H](CC[C@@H]5[C@@H]4CC[C@]4(C)[C@@H](C6=CC(=O)OC6)C[C@@H](O)[C@]54O)C[C@H]3O[C@@H]2O1`, the IC50 with MDA-MB-231 came out at 0.45 µg/mL (≈ 0.82 µM); with MCF7, 0.38 µg/mL (≈ 0.693 µM); in the experiment on HepG2, 0.16 µg/mL (≈ 0.292 µM); in the experiment on A549 it was 0.07 µg/mL (≈ 0.128 µM).

Regarding `CC(=O)O[C@H]1C[C@@H](C)O[C@H]2O[C@@H]3C[C@@H]4CC[C@@H]5[C@H](CC[C@]6(C)[C@@H](C7=CC(=O)OC7)[C@H](OC(C)=O)C[C@]56O)[C@@]4(C=O)C[C@H]3O[C@]21O`, the 50% inhibitory concentration (IC50) with MDA-MB-231 came to 0.39 µg/mL (≈ 0.616 µM); in the experiment on MCF7 it was 0.17 µg/mL (≈ 0.269 µM); with HepG2, 0.13 µg/mL (≈ 0.205 µM); in the experiment on A549, 0.02 µg/mL (≈ 0.0316 µM).
